# A selection: hits, their analogues and other compounds. The true share with any hit is near 6.9%.
# Ecoli tolC – growth inhibitors of E. coli BW25113 tolC mutant. OD615. growth inhibition, % at 10 µM (by protocol). actives 2.2% (n = 65,000);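 active = growth inhibition at or above a cutoff equal to the mean over every tested compound plus 3 SD, cut at about 60% in these data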;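 also: growth measured after 20 h incubation at 37 °C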
#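 Test system – E. coli BW25113 ΔtolC::kan, tolC deletion mutant strain · Detection – OD at 615 nm · Buffer or medium – LB with kanamycin 50 µg/mL · Times – 20 h compound exposure of bacteria at 37 °C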
# FAK blocker – inhibitors of human focal adhesion kinase; AID 727; actives 0.84% (n = 97,000); biochemical FAK kinase activity assay; inhibition, %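 (tested at 7 µM)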; in the data active = inhibition above about 19%
# Target sequence (Q05397 whole entry, looked up): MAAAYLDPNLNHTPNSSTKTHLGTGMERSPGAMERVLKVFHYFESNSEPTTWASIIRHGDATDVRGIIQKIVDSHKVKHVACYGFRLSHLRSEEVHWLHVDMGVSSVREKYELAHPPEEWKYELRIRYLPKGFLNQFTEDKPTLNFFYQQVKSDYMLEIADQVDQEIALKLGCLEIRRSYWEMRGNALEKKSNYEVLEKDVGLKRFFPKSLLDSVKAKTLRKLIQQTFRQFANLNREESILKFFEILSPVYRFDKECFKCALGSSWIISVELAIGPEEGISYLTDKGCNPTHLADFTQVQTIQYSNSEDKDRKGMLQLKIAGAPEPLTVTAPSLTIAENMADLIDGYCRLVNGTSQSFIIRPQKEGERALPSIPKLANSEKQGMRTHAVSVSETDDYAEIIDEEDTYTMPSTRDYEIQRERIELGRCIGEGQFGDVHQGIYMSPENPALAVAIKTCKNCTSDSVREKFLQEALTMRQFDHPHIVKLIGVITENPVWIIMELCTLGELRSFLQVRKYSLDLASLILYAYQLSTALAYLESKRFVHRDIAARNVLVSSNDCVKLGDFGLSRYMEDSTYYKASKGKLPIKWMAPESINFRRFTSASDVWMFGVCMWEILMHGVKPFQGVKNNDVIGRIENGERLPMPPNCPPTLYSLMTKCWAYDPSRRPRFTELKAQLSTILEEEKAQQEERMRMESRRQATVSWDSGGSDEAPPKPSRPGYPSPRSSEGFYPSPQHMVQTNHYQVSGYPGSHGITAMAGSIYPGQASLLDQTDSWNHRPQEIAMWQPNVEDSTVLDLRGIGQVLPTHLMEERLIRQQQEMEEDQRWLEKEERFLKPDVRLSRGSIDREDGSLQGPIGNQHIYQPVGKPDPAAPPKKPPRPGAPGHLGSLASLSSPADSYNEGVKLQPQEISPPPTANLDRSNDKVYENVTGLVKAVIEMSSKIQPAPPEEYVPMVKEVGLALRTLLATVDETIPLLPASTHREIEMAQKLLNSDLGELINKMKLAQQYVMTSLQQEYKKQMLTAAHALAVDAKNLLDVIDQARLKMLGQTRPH
# Candida biofilm – kills Candida albicans biofilms; C. albicans biofilm + clotrimazole, Alamar Blue; inhibition, % at 6 µM; AID 834; actives 0.14% (n = 85,000);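 active = inhibition above 20%; inactive = inhibition below 20%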;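 also: preformed 24 hr biofilms exposed to compound for 48 hr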
# Pyk2 oligo antag – blocks oligomerization of human Pyk2 in cells; Q14289; Q293 cells, Pyk2 FERM NanoBiT luminescence; hits give low values; z-score (the deposit names both 25 µM and 10 µM); actives 0.83% (n = 99,000); AID 1347419;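 active = Z-score of -3 or lower, scaled per plate to the spread of control and sample wells; inactive = z-score above -3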;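 also: negative z-score means lost luminescence so less FERM oligomerization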
# PostGolgi yeast – growth inhibition of a yeast mutant, post-Golgi transport screen; AID 739; post-Golgi transport phenotypic cell assay; inhibition, % at 10 µM; actives 0.9% (n = 98,000);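 also: yeast cells grown in 1536-well plates; yeast grown about 18 h at 30C before absorbance read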
# PostGolgi ctrl – inhibits growth of the yeast control strain; efflux-deficient yeast background strain, growth absorbance A615, 16 h; inhibition, % at 10 µM; actives 5% (n = 98,000); AID 738
# Numbers stand for hits; 0 = inactive; - = no result given. Rule as the data show it, unless noted: active = inhibition above about 30%; inactive = the rest.
SMILES,Ecoli tolC,FAK blocker,Candida biofilm,Pyk2 oligo antag,PostGolgi yeast,PostGolgi ctrl
CC(C)Nc1oc(-c2cccc3ccccc23)nc1C#N,0,-,0,0,0,0
CCn1c(SCC(=O)O)nnc1C1CCCCC1,0,0,0,0,0,31
Cc1ccc(-c2noc(CCC(=O)NCCc3ccccc3Cl)n2)cc1,0,0,0,0,0,0
O=C(NN1CCCCC1)c1cccc(COc2ccc(Cl)cc2)c1,-,-,-,0,-,-
COc1cccc(C(=O)Nc2ccc(N3CCN(Cc4ccccc4)CC3)cc2)c1,-,0,0,0,0,0
O=c1[nH]c(=O)n(Cc2ccco2)c2c1C(C(F)(F)F)(C(F)(F)F)N=C(C1CCCCC1)N2,0,0,0,0,0,0
CCCc1c(C)c2cc(C)ccc2[nH]c1=O,0,0,0,0,0,0
CC1CCCCN1Cc1ccc(-c2nn[nH]n2)cc1 (stereo unspecified),0,0,0,0,0,45
COc1ccc(CC(=O)NC2CCN(CC(=O)Nc3ccc4c(c3)OCCO4)CC2)cc1OC,0,0,0,0,0,37
CCNC(=O)CN(c1ccc(C)cc1)S(=O)(=O)c1ccccc1,-,0,0,0,0,0
O=C(Nc1scc(-c2cccs2)c1C(=O)O)c1cccs1,75,0,-,0,0,0
Cc1ccc(S(=O)(=O)c2nc(Nc3nccs3)sc2Cl)cc1,98,0,0,-3.1,0,52
CC(=O)c1ccc(N2CCN(C(=O)C3(S(=O)(=O)c4ccc(Cl)cc4)CC3)CC2)cc1,0,0,0,0,0,0
Cc1cccc(C)c1N(CC(=O)Nc1cc(Cl)ccc1Oc1ccccc1)S(C)(=O)=O,-,0,-,0,0,50
CCOC(=O)c1cccc(NC(=O)C(C)N2C(=O)c3ccccc3C2=O)c1 (stereo unspecified),0,0,0,0,0,0
Cc1ccc(-c2nn(-c3cc(Cl)ccc3[N+](=O)[O-])c(=O)c3ccccc23)cc1,-,0,-,0,0,37
COc1cccc(-c2cc(C(=O)NCc3ccc(Cl)cc3)no2)c1,0,0,0,0,0,0
CCN1CCN(C(=O)CN(c2ccc(C)cc2)S(C)(=O)=O)CC1,0,0,0,0,0,0
O=C(NCc1cccc(Cl)c1)c1cnn2c1NC(c1ccco1)CC2C(F)(F)F (stereo unspecified),-,0,0,0,0,0
CN(C)CCCNC(=O)c1ccc(-c2nc(-c3ccc(Cl)cc3)cs2)cc1,-,0,-,0,0,38
Cc1ccccc1Cc1c(C)nc2c(C(=O)NCc3ccc4c(c3)OCO4)cnn2c1C,-,0,0,0,0,0
Cc1cc(C)n(-c2nc3ccccc3nc2Nc2ccc(CC(=O)O)cc2)n1,0,0,0,-,0,0
CCOC(=O)c1c(C)n(C)c2ccc(OC(C)C(=O)OC)cc12 (stereo unspecified),0,0,0,0,0,32
O=C(c1ccccc1Cl)N1N=C(c2ccc(Br)cc2)CC1c1nc2ccccc2[nH]1 (stereo unspecified),-,0,-,0,0,64
CCOc1ccc(NC(=O)N(C2CCCCC2)C(C)c2cccnc2)cc1 (stereo unspecified),-,0,0,-,63,0
SMILES,Ecoli tolC,FAK blocker,Candida biofilm,Pyk2 oligo antag,PostGolgi yeast,PostGolgi ctrl
O=C(CCCOc1ccc(Cl)cc1Cl)N1CCN(c2ccccn2)CC1,73,-,0,0,0,52
CN(C)c1ccnc(Oc2ccc(Cl)cc2)c1C#N,-,0,-,0,0,0
Cc1cc(OC(C)C)c2c(-c3ccccc3)cc(=O)oc2c1,-,0,0,0,0,0
CC(C)N(Cc1nc(-c2ccccc2)no1)C(=O)COc1ccccc1,0,0,0,-,0,0
COc1ccc(N(CC(=O)N2CCN(c3ccccc3)CC2)S(=O)(=O)c2c(C)noc2C)cc1,0,0,0,-,0,0
Oc1cccc(Nc2nc(NCC3CCCO3)c3ccccc3n2)c1 (stereo unspecified),94,0,0,0,0,0
Cc1ccc(C2C(C#N)=C(N)SC(N)=C2C#N)c(C)c1,0,-,0,0,0,0
COc1cc(/C=C2/CCC/C(=C\c3cc(O)c(OC)c(Cl)c3)C2=O)cc(Cl)c1O,-,0,-,-4.2,0,0
O=C(CSc1nnc(CNc2ccc(F)cc2)o1)N1CCCc2ccccc21,0,-,-,0,0,0
Cc1csc(NC(=O)c2c(-c3c(Cl)cccc3Cl)noc2C)n1,-,0,0,0,0,0
C=C(C)COc1ccc(-c2[nH]ncc2Oc2ccccc2OC)c(O)c1,100,0,0,-3.6,0,0
CC1CCN(CCOCCOc2ccc(Br)cc2Cl)CC1,-,-,-,0,-,-
Cn1c(=O)c(C(=S)NC(=O)C2CC2)c(N)n(Cc2ccccc2)c1=O,86,0,0,-,-,0
CC(=O)OC1CC2(C)C(=O)CCC2C2CCc3cc(O)ccc3C12 (stereo unspecified),0,0,0,0,0,0
COC(=O)C1C(c2ccccc2)C(C(=O)OCc2ccco2)C1c1ccccc1 (stereo unspecified),-,0,0,0,-,-
CSc1nnc(-c2sc3cc(C(F)(F)F)cnc3c2-c2ccccc2)n1C,-,0,0,-3.1,0,0
CC(C)OC(=O)c1cccnc1SCc1cc(=O)n2ccccc2n1,0,0,0,0,30,0
Cc1onc(-c2c(F)cccc2Cl)c1C(=O)Nc1nc2c(s1)CCCC2,63,0,0,-3.6,0,0
CSCc1nnc(NC(=O)c2ccc(S(=O)(=O)N(CC(C)C)CC(C)C)cc2)o1,99,0,-,-,0,0
CCc1nnc(NC(=O)CSc2nc(C)c3c(c2C#N)CCCC3)s1,0,0,0,-3.4,0,0
Cc1cc2c(cc1C)NC1(C(=O)Nc3ccccc31)C1=C(CC(C)(C)CC1=O)N2 (stereo unspecified),0,0,0,0,0,0
CNC(=S)NNC(=O)COc1cccc(C)c1C,-,0,-,0,-,-
COc1ccc(/C=C\C(=O)CC(O)(c2ccccc2)C(F)(F)F)cc1 (stereo unspecified),-,0,0,0,0,38
Nc1ccc(-c2ccc(N)cc2C(F)(F)F)c(C(F)(F)F)c1,0,0,0,-3.1,0,0
Cc1ccc(S(=O)(=O)c2nc(-c3ccccc3)oc2NCc2cccnc2)cc1,0,0,0,0,0,0
SMILES,Ecoli tolC,FAK blocker,Candida biofilm,Pyk2 oligo antag,PostGolgi yeast,PostGolgi ctrl
CCOC(=O)c1c(C)n(C)c2ccc(OCCN(C)C)cc12,-,0,0,0,0,0
N#Cc1c(C(F)(F)F)cc(-c2ccco2)nc1SCc1ccccn1,0,0,0,0,0,0
COc1c(Cl)cc(C(=O)Nc2ccccc2C(=O)O)cc1Cl,-,0,-,-3.08,0,0
O=C(CSc1oc(-c2ccco2)nc1S(=O)(=O)c1ccccc1)NCC1CCCO1 (stereo unspecified),0,0,-,0,-,-
CC(C)CN1C(=O)c2ccc(NC(=O)c3ccccc3F)cc2C1=O,-,0,0,0,0,33
CCOc1ccccc1N(CC(=O)O)S(=O)(=O)c1ccccc1,0,0,-,0,0,0
c1ccc(-n2cnc3cc(NCc4ccccn4)ccc32)cc1,0,0,0,-3.4,0,0
Cc1cccc(NS(=O)(=O)c2ccc(C)c(C(=O)OCC(=O)Nc3cc(C)on3)c2)c1,0,0,0,-3.8,0,0
CCCCCCN1C2=NCCN2c2ccccc21,-,0,0,0,32,0
C/C(=N\OC(=O)c1ccc(Cl)cc1)c1sc(-c2ccccc2)nc1C,-,0,-,0,0,0
O=C(Cn1c(C(=O)NCc2ccco2)cc2sccc21)c1ccccc1,65,0,0,0,0,44
COC(=O)c1sccc1NC(=O)c1ccc(OC)cc1,0,0,0,0,0,31

# Assay outcomes (PubChem BioAssay)
